Screening data as filed in PubChem.
Only some compounds are listed: those with a hit (about 2.4% of all), similar ones and a draw of the others.
MPTP inh – blocks calcium-induced mitochondrial swelling | actives 1.4% (n = 360,000) | inhibition, % at 10 µM | AID 602449 | isolated mouse mitochondria, Ca2+ swelling absorbance, 30 min;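 active = inhibition of 50% or more, scaled per plate between neutral and stimulator controls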
NR2E3 ag-1 – agonists of human nuclear receptor NR2E3; Q9Y5X4; GST-NR2E3/biotin-RetCOR TR-FRET, 1536-well; inhibition of corepressor binding, % at 4.78 µM; actives 0.12% (n = 320,000); AID 2300;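 active = percent inhibition above the cutoff of mean plus 3 SD of all tested compounds, set per screening campaign, cut at about 20% in these data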
Target sequence (Q9Y5X4 whole entry, looked up): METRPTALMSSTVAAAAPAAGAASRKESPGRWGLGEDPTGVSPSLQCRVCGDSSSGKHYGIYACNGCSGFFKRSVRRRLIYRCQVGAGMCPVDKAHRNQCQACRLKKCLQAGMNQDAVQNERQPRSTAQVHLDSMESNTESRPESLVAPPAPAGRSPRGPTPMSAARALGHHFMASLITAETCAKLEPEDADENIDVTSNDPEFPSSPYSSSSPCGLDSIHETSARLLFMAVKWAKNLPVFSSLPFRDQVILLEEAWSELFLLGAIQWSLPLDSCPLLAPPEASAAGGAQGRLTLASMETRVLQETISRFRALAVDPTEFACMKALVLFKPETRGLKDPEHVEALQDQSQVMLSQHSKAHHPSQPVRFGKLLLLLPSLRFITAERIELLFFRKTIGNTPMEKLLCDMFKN
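Material: NR2E3–RetCOR corepressor complex / Incubation: Compound–protein incubation for 5 h at 4 °C / Dosing: compound at 4.8 µM, single dose / Detection: time-resolved FRET / Benchmarks: high control biotin, low control 0.6% DMSO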
NR2E3 ag-2 – activates human NR2E3 receptor | inhibition of corepressor binding, % at 3.98 µM | actives 0.35% (n = 360,000) | CHO-S Gal4-NCOR/VP16-NR2E3 two-hybrid, luciferase;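 active = inhibition above the mean of all tested compounds plus 3 SD, cut at about 70% in these data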;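 also: higher means lower luciferase signal from less NR2E3 corepressor binding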
697 NFkB inh – lowers PMA/ionomycin-induced NF-kB signal in 697 B cells | 697 B-cell NF-kB luciferase reporter, 16 h | inhibition, % at 4 µM | actives 0.33% (n = 330,000) | AID 435022; in the data active = inhibition above about 35%
Jurkat NFkB inh – lowers PMA/ionomycin-induced NF-kB signal in Jurkat cells | PMA/ionomycin-induced NF-kB luciferase reporter, luminescence | inhibition, % at 4 µM | actives 0.53% (n = 330,000) | AID 435003; in the data active = inhibition above about 50%
aDG glyco up – alpha-DG glycosylation activation | Pro5-aDG cells, alpha-DG glycosylation AlphaScreen (IIH6); 0% Pro5, 100% B10-LARGE cell signal | actives 0.22% (n = 360,000) | activation, % at 10 µM;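 active = activation of at least 8% versus controls, or a plate z-score of at least 8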;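 also: Pro5 are CHO cells carrying HIG-tagged alpha-DG that lacks glycosylation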
NR2E3 ag conf – confirmation of human NR2E3 agonists. shares compounds with NR2E3 ag-2. inhibition, % at 3.98 µM. CHO-S mammalian two-hybrid NR2E3-NCOR, luciferase luminescence. AID 624378. actives 51% (n = 2,300);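 active = average inhibition above a cutoff equal to the mean inhibition of all tested compounds plus one SD, cut at about 70% in these data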
GAL4-VP16 luc – GAL4-VP16 reporter inhibition in NR2E3 agonist counterscreen. shares compounds with NR2E3 ag-2. CHO-S GAL4-VP16 luciferase reporter, luminescence. AID 624379. inhibition, % at 3.98 µM. actives 29% (n = 2,300);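 active = mean inhibition above a cutoff equal to the average over all tested compounds plus one standard deviation, cut at about 70% in these data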;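 also: luciferase from a UAS reporter driven by GAL4-VP16 transactivation; higher means less reporter light so more repression of VP16 activity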
MPTP counter – mitochondrial membrane potential, counter-screen. actives 78% (n = 5,000). shares compounds with MPTP inh. inhibition, % at 10 µM. isolated mitochondria, Rhodamine 123 fluorescence; in the data active = inhibition above about 22%
Numbers stand for hits; – = inactive; · = not tested or not shown; ! = a repeat was not active.

SMILES	MPTP inh	NR2E3 ag-1	NR2E3 ag-2	697 NFkB inh	Jurkat NFkB inh	aDG glyco up	NR2E3 ag conf	GAL4-VP16 luc	MPTP counter
CC[C@]12c3[nH]c4ccc(Cl)cc4c3CCN1C(=O)[C@@H](CC(=O)NCCCN(C)C)C[C@@H]2C(=O)N1CCN(C(=O)c2ccco2)CC1	–	·	–	–	·	–	·	·	·
CN(CCOc1ccc(Cl)cc1)C(=O)c1cccc(S(=O)(=O)N2CCN(c3ccc(F)cc3)CC2)c1	58	·	96	·	·	–	94	82	90
COc1ccccc1CNc1nc(NCc2ccccc2OC)c2sccc2n1	85	·	75	·	·	–	75	–	115
COC(=O)C1CCCCN1C(=O)c1cc(COc2cccc3cnccc23)on1 (stereo unspecified)	93	–	102	–	–	–	95	88	100
Cc1ccc(S(=O)(=O)n2ccc3c(OCCOCCNCc4ccc(F)cc4)cccc32)cc1	68	–	–	–	–	–	–	–	86
C=C1C(=O)CC2=C1[C@](Cc1ccc(F)cc1)(C(=O)OC)N(C(=O)c1ccccc1)C2	–	·	–	·	·	–	·	·	·
CCCCOCCCNc1ncnc2c1[nH]c1ccccc12	92	–	87	–	–	–	96	82	93
O=C(Nc1ccc(OC(F)(F)F)cc1)N1CCc2nc(NCc3cccc(Oc4ccccc4)c3)ncc2C1	92	·	–	·	·	–	–	–	96
COC(=O)c1cccc(NC(=O)c2onc3c2CCCC3)c1	–	–	–	–	–	–	·	·	·
COC(=O)c1ccc2nc(-c3ccco3)c(Cc3ccc(OC)cc3C)n2c1	–	·	–	·	·	–	·	·	·
COc1cccc2sc(N3CCN(C(=O)c4ccc([N+](=O)[O-])o4)CC3)nc12	–	–	–	–	–	–	–	–	·
c1ccc(CNc2ncnc3ccccc23)cc1	84	–	80!	–	–	–	72	71	59
CC(C)COc1ccc(S(=O)(=O)NNC(=O)c2cc3ccccc3o2)cc1	60	–	75	–	–	–	76	–	50
Cc1cc(Cn2nc(-c3ccccc3)cc2C(=O)NCc2cccc(Br)c2)on1	–	–	–	–	–	–	·	·	·
COc1ccc(NS(=O)(=O)c2ccc(N3CCCCC3)c(N)c2)cc1	90	–	92	–	–	–	95	86	87
Nc1cc(S(=O)(=O)c2ccc(N3CCCCC3)c(N)c2)ccc1N1CCCCC1	94	·	94	·	·	–	95	84	105
Cc1ccc(CCNc2ncnc(Cl)c2N)cc1	101	·	78	·	·	–	92	74	108
CCOc1ccc(NS(=O)(=O)c2ccc(C(=O)N3CCCCC3)cc2)cc1	–	–	–	–	–	–	–	–	·
Clc1ccc2c(NCc3ccccc3)ccnc2c1	88	–	–	–	–	–	–	–	83
CCc1[nH]nc(C(=O)NC2CCCc3c2cnn3-c2cc(C)cc(C)c2)c1C (stereo unspecified)	–	–	–	–	–	–	–	–	·
CCC(C)(O)c1cnc(CC(C)C)c(=O)n1O (stereo unspecified)	–	·	–	·	·	–	·	·	·
O=C(CN1C(=O)C(c2ccc(F)cc2)=NC12CCCC2)Nc1ccc(F)cc1	60	–	75	–	–	–	73	–	53
CC1CCC(NS(=O)(=O)c2ccc(N3CCCC3=O)cc2)CC1 (stereo unspecified)	–	–	–	–	–	–	–	–	·
COc1ccccc1CCc1nnc(CCC(=O)N(C)Cc2cccc3cnccc23)o1	–	–	–	–	–	–	·	·	·
O=c1cc(-c2ccccc2)nc2c(-c3ccccc3)c(C(F)(F)F)[nH]n12	64	–	–	–	–	–	100	77	47
SMILES	MPTP inh	NR2E3 ag-1	NR2E3 ag-2	697 NFkB inh	Jurkat NFkB inh	aDG glyco up	NR2E3 ag conf	GAL4-VP16 luc	MPTP counter
O=c1oc2ccccc2c(Nc2cccc3ccccc23)c1[N+](=O)[O-]	67	–	–	–	–	–	–	–	79
O=S(=O)(Nc1nc2ccccc2nc1N1CCc2ccccc2C1)c1ccc(Br)cc1	–	–	–	·	·	–	·	·	·
CCOc1ccc(CN(C)Cc2cc(=O)oc3c(C)c(C)ccc23)cc1OC	52	·	86	·	·	–	88	81	85
O=C(NCc1ccncc1)c1ccc(-c2ccc(F)c(F)c2)c2ccoc12	91	·	84	·	·	–	96	82	87
COc1ccc(-c2csc(NC(=O)c3ccccc3NS(=O)(=O)c3ccc(C)cc3)n2)cc1	104	–	95	–	–	–	98	85	–
Cn1c(=O)c2[nH]c(COc3ccc(C(C)(C)C)cc3)nc2n(C)c1=O	96	–	–	–	–	–	87	72	70
CC1CCN(c2ccc(S(=O)(=O)N3CCC(C)CC3)cc2N)CC1	69	–	100	–	–	–	87	72	77
O=C(NCCCSc1ccccc1)c1cc(Cl)ccc1O	82	·	78	–	–	–	99	87	83
Cc1ccc(NC(=O)CSc2ncnc3ccccc23)cc1S(=O)(=O)N1CCOCC1	–	–	–	–	–	–	·	·	·
O=S(=O)(Nc1nc(-c2ccccc2)cs1)c1cc(Cl)ccc1Cl	–	–	–	–	–	–	–	–	·
CCCOc1ccc(Br)cc1CSC(=N)N	97	–	–	–	–	–	–	–	92
Cc1ccc(NC(=O)C(=O)NCc2ccc(/C=C(/C#N)C(=O)NCc3cccnc3)o2)cc1	–	–	–	–	–	–	·	·	·
COc1ccccc1CNc1nc(NCc2ccc3occc3c2)c2sccc2n1	72	·	–	·	·	–	–	–	99
C[C@]12C(=O)N(c3ccc(F)cc3)C(=O)N1[C@H]1c3ccccc3OC[C@@H]1[C@H]2c1ccccc1	–	·	–	–	–	–	·	·	·
CCOc1ccc(-c2cccc(NS(=O)(=O)c3cc([N+](=O)[O-])ccc3Cl)c2)nn1	–	–	–	–	–	–	–	–	·
C/C(=N/NC(=O)c1sc(NS(=O)(=O)c2ccccc2)nc1C)c1sc(N)nc1C	–	–	–	–	–	–	·	·	·
CN(C(=O)COc1ccccc1C(=O)NCCOc1ccccc1)c1ccccc1	51	–	77	–	–	–	80	–	31
Cc1ccc(OCCCCn2cnc3ccccc32)c(C)c1	93	–	72	–	–	–	89	–	93
